≈ marks a conversion by molar mass, not a printed value.

We go through 24 compounds from ChEMBL document CHEMBL3779817, “Investigations on the 4-Quinolone-3-carboxylic Acid Motif. 7. Synthesis and Pharmacological Evaluation of 4-Quinolone-3-carboxamides and 4-Hydroxy-2-quinolone-3-carboxamides as High Affinity Cannabinoid Receptor 2 (CB2R) Ligands with Improved Aqueous Solubility” (J Med Chem, 2016).

A short description of data set [1]: Kinetic solubility in DMSO solution at pH 7.4 after 2 hrs by HPLC-UV analysis. The class given is physicochemical. The conditions noted are these: for solubility kinetic at 2 h: DMSO solution, pH 7.4, read-out: Kinetic_solubility; for log(Kinetic_solubility): pH 7.4, 2 h.
The next data set is filed under the species Homo sapiens. The experiment in a line: Selectivity index, ratio of Ki for recombinant human CB1 receptor to Ki for recombinant human CB2 receptor.
A short description of data set [2]: Kinetic solubility in DMSO solution at pH 1.0 after 2 hrs by HPLC-UV analysis. It is filed as physicochemical. Particulars: read-out: Kinetic_solubility.
Data set [3] has as its target Cannabinoid receptor 1 (Homo sapiens) (UniProt P21554). The conditions noted are these: HEK293.
In data set [4] the target is T1, Cannabinoid receptor 2 (Homo sapiens, UniProt P34972). The experiment in a line: Displacement of [3H]-CP-55940 from human recombinant CB2 receptor expressed in HEK293 cells after 90 mins by Competition binding assay. The class given is cell-based.
Data set [5] can be described thus: Cytotoxicity against mouse NIH/3T3 cells assessed as cell viability after 24 hrs by neutral red uptake test. The class given is cell-based. The conditions noted are these: NIH3T3, 24 h.
The target in data set [6] is T1, Cannabinoid receptor 2. Put plainly: Inverse agonist activity at recombinant human CB2 receptor expressed in CHO-K1 cells assessed as increase in […]-induced cAMP production by luminescence assay. The class given is functional, cell-based. Summed up: (§1)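 CHO-K1 cells overexpressing human CB2, 30000 per well, left overnight at 37 °C, 5% CO2, then given compound dose–response with NKH477 (3× solution of 25 μM) to stimulate adenylate cyclase. cAMP read by enzyme-fragment-complementation chemiluminescence; response normalised to NKH477 alone as 100%. Mean ± SEM of two independent experiments in triplicate.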

Data set [7] concerns the target T1, Cannabinoid receptor 2. The experiment in a line: Inverse agonist activity at recombinant human CB2 receptor expressed in CHO-K1 cells assessed as increase in […]-induced cAMP production by luminescence assay relative to AM630. The class given is functional, cell-based. The essentials:
as §1

Cannabinoid receptor 1 (Homo sapiens), sequence (P21554 whole entry): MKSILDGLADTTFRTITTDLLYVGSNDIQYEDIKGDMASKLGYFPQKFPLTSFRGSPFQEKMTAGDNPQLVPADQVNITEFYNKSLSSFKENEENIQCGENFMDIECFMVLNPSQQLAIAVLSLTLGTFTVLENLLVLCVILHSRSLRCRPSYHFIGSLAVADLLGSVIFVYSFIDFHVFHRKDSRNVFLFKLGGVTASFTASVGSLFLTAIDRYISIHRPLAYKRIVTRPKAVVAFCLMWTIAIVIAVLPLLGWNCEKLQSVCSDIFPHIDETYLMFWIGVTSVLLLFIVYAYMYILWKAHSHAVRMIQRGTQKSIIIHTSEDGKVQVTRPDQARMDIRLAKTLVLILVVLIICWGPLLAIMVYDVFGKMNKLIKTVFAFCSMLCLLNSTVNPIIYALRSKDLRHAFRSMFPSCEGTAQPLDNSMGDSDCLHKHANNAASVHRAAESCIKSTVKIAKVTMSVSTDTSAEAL
T1 sequence (P34972 whole entry): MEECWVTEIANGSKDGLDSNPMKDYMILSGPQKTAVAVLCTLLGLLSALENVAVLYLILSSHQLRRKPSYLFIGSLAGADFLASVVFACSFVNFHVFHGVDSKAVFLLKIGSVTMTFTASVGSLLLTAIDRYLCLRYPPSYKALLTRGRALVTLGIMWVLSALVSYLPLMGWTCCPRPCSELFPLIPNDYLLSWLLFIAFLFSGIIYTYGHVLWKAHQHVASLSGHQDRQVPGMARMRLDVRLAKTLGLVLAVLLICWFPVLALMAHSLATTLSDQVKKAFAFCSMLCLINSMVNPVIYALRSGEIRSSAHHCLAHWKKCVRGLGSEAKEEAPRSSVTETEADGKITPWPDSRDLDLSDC

For `CC(C)c1cc2c(=O)c(C(=O)NC34CC5CC(CC(C5)C3)C4)cn(CCN(C)C)c2cc1F`, the solubility kinetic at 2 h in data set [1] turned out to be 12.1 µg/mL (≈ 26.7 µM); in data set [2], 35.5 µg/mL (≈ 78.3 µM). The “log(Kinetic_solubility)” value in data set [1] is -4.57. Further, in the data set listed under Homo sapiens, the Ratio Ki came out at 63. In addition, the Kieq in data set [3] was determined as 717 nM; at Cannabinoid receptor 2 [4], 11.4 nM.

On to `CCCCCn1c2c(c(O)c(C(=O)NC34CC5CC(CC(C5)C3)C4)c1=O)CCCC2`, for which, in data set [1], the solubility kinetic at 2 h worked out at 1.3 µg/mL (≈ 3.15 µM) and the “log(Kinetic_solubility)” value was -5.5. The IC50 in data set [5] was determined as 15 µM. Also, the solubility kinetic at 2 h in data set [2] amounted to 0.1 µg/mL (≈ 0.242 µM).

As to `CCCCCn1c(=O)c(C(=O)NCc2ccc(OC)cc2)c(O)c2cc(-c3cccs3)ccc21`, the Ratio Ki in the data set listed under Homo sapiens was found to be 8. Besides, the Kieq is 159 nM in data set [3] and 19.7 nM at Cannabinoid receptor 2 [4].

On to `CCCCCn1c(=O)c(C(=O)NC23CC4CC(CC(C4)C2)C3)cc2cc(C(C)C)ccc21`, for which the IC50 in data set [5] was 92 µM.

Turning to `CCCCCn1c(=O)c(C(=O)NC23CC4CC(CC(C4)C2)C3)c(O)c2ccccc21`, on Cannabinoid receptor 2 [6], the EC50 came out at 0.0024 µM. Further, the values for the solubility kinetic at 2 h in data set [1] and in data set [2] were 1.4 µg/mL (≈ 3.43 µM) and 0.23 µg/mL (≈ 0.563 µM), respectively. Also, the “log(Kinetic_solubility)” value in data set [1] is -5.47. In addition, the values for the IC50 (in data set [5]; at Cannabinoid receptor 2 [4]) were 74 µM and 0.002 µM, respectively. The Efficacy on Cannabinoid receptor 2 [7] is less than 50%.

Regarding `CCCCCn1cc(C(=O)NC23CC4CC(CC(C4)C2)C3)c(=O)c2cc(C(C)C)c(F)cc21`, in data set [5], the IC50 was 9 µM.

As to `CC(C)c1ccc2c(c1)c(=O)c(C(=O)NC13CC4CC(CC(C4)C1)C3)cn2CCN1CCS(=O)(=O)CC1`, the Ratio Ki in the data set filed under Homo sapiens is more than 5. Also, the Kieq was more than 10000 nM in data set [3] and 1930 nM at Cannabinoid receptor 2 [4].

Turning to `O=C(NC12CC3CC(CC(C3)C1)C2)c1cn(CCN2CCS(=O)(=O)CC2)c2cc(F)ccc2c1=O`, the Ratio Ki in the data set listed under Homo sapiens stood at 8. For the same compound, the figures for the Kieq (in data set [3]; at Cannabinoid receptor 2 [4]) were 1900 nM and 246 nM, respectively.

For the compound `CCCCCn1cc(C(=O)NC23CC4CC(CC(C4)C2)C3)c(=O)c2ccc(F)cc21`, the solubility kinetic at 2 h in data set [1] was 0.014 µg/mL (≈ 0.0341 µM); in data set [2] it was 0.05 µg/mL (≈ 0.122 µM). For the same compound, in data set [1], the “log(Kinetic_solubility)” value is on record as -7.47. For the same compound, the Ratio Ki in the data set filed under Homo sapiens came out at 38. The IC50 in data set [5] was determined as 74 µM. For the same compound, the Kieq in data set [3] came to 30.5 nM; at Cannabinoid receptor 2 [4] it was 0.8 nM.

In data set [3], `Cc1ccc(Cn2nc(C(=O)N[C@@H]3C(C)(C)[C@@H]4CC[C@@]3(C)C4)cc2-c2ccc(Cl)c(C)c2)cc1` registered a Kieq of more than 2820 nM.

Turning to `CCCCCn1c(=O)c(C(=O)NC23CC4CC(CC(C4)C2)C3)c(O)c2cc(C(C)C)ccc21`, the EC50 on Cannabinoid receptor 2 [6] was 0.0026 µM. The solubility kinetic at 2 h in data set [1] is 1.9 µg/mL (≈ 4.22 µM); in data set [2], 0.02 µg/mL (≈ 0.0444 µM). Moreover, the “log(Kinetic_solubility)” value in data set [1] is -5.38. Moreover, in the data set listed under Homo sapiens, the Ratio Ki is 2350. Also, the IC50 in data set [5] was found to be 13 µM; at Cannabinoid receptor 2 [4], 0.0037 µM. In addition, at Cannabinoid receptor 2 [7], the Efficacy was less than 50%. Also, the results for the Kieq (in data set [3]; at Cannabinoid receptor 2 [4]) were 1240 nM and 0.53 nM, respectively.

As to `CCCCCn1c(=O)c(C(=O)NC23CC4CC(CC(C4)C2)C3)c(O)c2cc(C(C)C)c(F)cc21`, in the data set filed under Homo sapiens, the Ratio Ki was more than 150. For the same compound, the IC50 in data set [5] was determined as 13 µM. In addition, the Kieq in data set [3] was more than 10000 nM; on Cannabinoid receptor 2 [4], 66.4 nM.

`CCCCCn1cc(C(=O)NC23CC4CC(CC(C4)C2)C3)c(=O)c2cc(-c3ccccc3)ccc21`: the Ratio Ki in the data set filed under Homo sapiens is more than 2660. In addition, the Kieq is more than 10000 nM in data set [3] and 3.8 nM on Cannabinoid receptor 2 [4].

For the compound `COCCOCn1cc(C(=O)NC23CC4CC(CC(C4)C2)C3)c(=O)c2ccc(F)cc21`, in the data set listed under Homo sapiens, the Ratio Ki was more than 177. The Kieq in data set [3] was more than 10000 nM; on Cannabinoid receptor 2 [4] it was 56 nM.

With `O=C(NCC1CCCCC1)c1c(O)c2ccccc2n(CCCCO)c1=O`, in the data set listed under Homo sapiens, the Ratio Ki is 20. For the same compound, the Kieq is 829 nM in data set [3] and 41.3 nM on Cannabinoid receptor 2 [4].

Regarding `O=C(NCc1ccc(F)cc1)c1c(O)c2cc(-c3ccco3)ccc2n(CCCCO)c1=O`, the Ratio Ki in the data set listed under Homo sapiens worked out at 6. Besides, the Kieq in data set [3] stood at 1580 nM; at Cannabinoid receptor 2 [4], 253 nM.

Consider `CCCCCn1c(=O)c(C(=O)NC23CC4CC(CC(C4)C2)C3)c(O)c2ccc(F)cc21`, for which, at Cannabinoid receptor 2 [6], the EC50 turned out to be 0.0179 µM. The solubility kinetic at 2 h amounted to 1.5 µg/mL (≈ 3.52 µM) in data set [1] and 0.17 µg/mL (≈ 0.399 µM) in data set [2]. Also, the “log(Kinetic_solubility)” value in data set [1] is recorded as -5.45. For the same compound, the Ratio Ki in the data set listed under Homo sapiens is 1380. The IC50 is 19 µM in data set [5] and 0.0035 µM on Cannabinoid receptor 2 [4]. The Efficacy on Cannabinoid receptor 2 [7] was less than 50%. For the same compound, the Kieq in data set [3] is 1280 nM; at Cannabinoid receptor 2 [4], 0.93 nM.

On to `CC(C)c1ccc2c(c1)c(=O)c(C(=O)NC13CC4CC(CC(C4)C1)C3)cn2CCN(C)C`, for which the solubility kinetic at 2 h in data set [1] was determined as 4.5 µg/mL (≈ 10.3 µM); in data set [2] it was 31.5 µg/mL (≈ 72.3 µM). For the same compound, in data set [1], the “log(Kinetic_solubility)” value was -4.99. Also, the Ratio Ki in the data set filed under Homo sapiens was more than 68. For the same compound, the IC50 in data set [5] stood at 5 µM. The Kieq in data set [3] was more than 10000 nM; at Cannabinoid receptor 2 [4] it was 146 nM.

Turning to `CCCCCn1cc(C(=O)NC23CC4CC(CC(C4)C2)C3)c(=O)c2ccccc21`, the Ratio Ki in the data set filed under Homo sapiens came to 9. The Kieq in data set [3] came to 42.1 nM; at Cannabinoid receptor 2 [4], 4.7 nM.

Regarding `CCCCCn1cc(C(=O)NC23CC4CC(CC(C4)C2)C3)c(=O)c2cc(C(C)C)ccc21`, in data set [1], the solubility kinetic at 2 h is 1 µg/mL (≈ 2.3 µM) and the “log(Kinetic_solubility)” value is reported as -5.64. Also, in data set [5], the IC50 is 14 µM. In data set [2], the solubility kinetic at 2 h worked out at 0.21 µg/mL (≈ 0.483 µM).

As to `COc1ccc(CNC(=O)c2c(O)c3cc(-c4cccs4)ccc3n(CCCCO)c2=O)cc1`, the Ratio Ki in the data set filed under Homo sapiens is more than 4. In addition, the Kieq in data set [3] is more than 10000 nM; at Cannabinoid receptor 2 [4] it was 2240 nM.

Take `CN(C)CCn1cc(C(=O)NC23CC4CC(CC(C4)C2)C3)c(=O)c2ccc(F)cc21`: the solubility kinetic at 2 h was found to be 5.6 µg/mL (≈ 13.6 µM) in data set [1] and 170 µg/mL (≈ 414 µM) in data set [2]. In data set [1], the “log(Kinetic_solubility)” value is -4.87. Besides, the Ratio Ki in the data set listed under Homo sapiens came to 8. Moreover, the IC50 in data set [5] was 15 µM. For the same compound, the Kieq in data set [3] was 501 nM; on Cannabinoid receptor 2 [4], 60 nM.

Regarding `COCCOCn1cc(C(=O)NC23CC4CC(CC(C4)C2)C3)c(=O)c2cc(C(C)C)ccc21`, in the data set filed under Homo sapiens, the Ratio Ki is more than 20. For the same compound, the values for the Kieq (in data set [3]; at Cannabinoid receptor 2 [4]) were more than 10000 nM and 480 nM, respectively.

On to `CCCCCn1cc(C(=O)NC23CC4CC(CC(C4)C2)C3)c(=O)c2ccc(Sc3ccccc3)cc21`, for which the Ratio Ki in the data set listed under Homo sapiens came out at 3.3. Besides, the Kieq in data set [3] was 5.3 nM; at Cannabinoid receptor 2 [4], 1.6 nM.
